Laboratory results reported in ChEMBL document CHEMBL1152791, “New poly(ADP-ribose) polymerase-1 inhibitors with antioxidant activity based on 4-carboxamidobenzimidazole-2-ylpyrroline and -tetrahydropyridine nitroxides and their precursors” (J Med Chem, 2009).
The source made the active and inactive calls. The calls are words filed in the database; no cut-off is given here.

Assays:
[1] = Antioxidant activity assessed as hydroxyl radical scavenging activity by fenton reaction; type: functional
How it was run: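 Fenton-type hydroxyl radical generation in 2.5 mL of 20 mM potassium phosphate pH 6.8 with 0.1 mM benzoic acid, 0.1 mM H2O2 and 20 µM Fe2+-EDTA. Hydroxybenzoic acid formation followed by fluorescence (ex 305 nm, em 407 nm). IC50 is the concentration (µM) halving the rate of benzoic acid hydroxylation.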

[2] = target: Poly [ADP-ribose] polymerase 1 (Rattus norvegicus, UniProt P27008); test: (§1) Inhibition of rat liver PARP1 by scintillation counting
Chain of Poly [ADP-ribose] polymerase 1 (P27008 whole entry): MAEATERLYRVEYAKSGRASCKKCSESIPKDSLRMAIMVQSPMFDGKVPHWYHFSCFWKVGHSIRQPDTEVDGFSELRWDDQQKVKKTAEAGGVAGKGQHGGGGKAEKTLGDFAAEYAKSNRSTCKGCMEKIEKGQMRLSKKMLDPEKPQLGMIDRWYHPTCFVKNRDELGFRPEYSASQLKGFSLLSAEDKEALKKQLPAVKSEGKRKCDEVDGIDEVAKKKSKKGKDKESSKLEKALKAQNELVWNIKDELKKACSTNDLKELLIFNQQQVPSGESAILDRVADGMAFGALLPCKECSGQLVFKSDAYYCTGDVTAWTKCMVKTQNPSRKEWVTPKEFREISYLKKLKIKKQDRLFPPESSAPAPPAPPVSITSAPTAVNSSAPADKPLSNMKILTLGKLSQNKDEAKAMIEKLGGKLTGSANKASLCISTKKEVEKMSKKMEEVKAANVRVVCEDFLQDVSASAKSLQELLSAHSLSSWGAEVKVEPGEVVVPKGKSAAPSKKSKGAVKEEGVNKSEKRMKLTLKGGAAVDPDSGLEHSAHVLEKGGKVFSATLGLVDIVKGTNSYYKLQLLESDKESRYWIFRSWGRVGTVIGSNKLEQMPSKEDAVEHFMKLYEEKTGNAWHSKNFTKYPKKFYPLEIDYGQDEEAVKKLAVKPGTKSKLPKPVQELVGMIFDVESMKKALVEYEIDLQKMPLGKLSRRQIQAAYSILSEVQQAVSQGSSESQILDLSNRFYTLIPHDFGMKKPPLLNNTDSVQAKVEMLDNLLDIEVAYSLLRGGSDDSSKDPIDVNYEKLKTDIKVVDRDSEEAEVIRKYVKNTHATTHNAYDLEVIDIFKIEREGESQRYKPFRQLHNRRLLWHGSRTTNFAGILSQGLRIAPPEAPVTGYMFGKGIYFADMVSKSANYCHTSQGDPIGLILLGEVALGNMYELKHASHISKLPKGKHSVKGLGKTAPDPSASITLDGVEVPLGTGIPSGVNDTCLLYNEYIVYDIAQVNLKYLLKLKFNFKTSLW

WRL68 = test: Inhibition of H2O2-induced cell death in human WRL68 cells after 3 hrs by MTT assay; type: functional, cell-based; settings: WRL68, 3 h
How it was run: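 WRL-68 cells (ATCC) were grown in DMEM with 10% fetal calf serum at 37 °C and 5% CO2, seeded at 2.5 × 10⁴ cells/well and left overnight. They were then exposed to 0.3 mM H2O2 alone or with 0.02–10 µM compound for 3 h, then 0.5% MTT for 3 h. Formazan was dissolved in acidic isopropanol and read at 550 nm. Runs used ≥6 parallels and were repeated 3 times. IC50 is the concentration (µM) halving H2O2-induced death.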

Rattus norvegicus [3] = test: Metabolic stability in Wistar rat assessed as 2-(1-oxyl-2,2,6,6-tetramethyl-1,2,3,6-tetrahydropyridin-4-yl)-1H-benzimidazol-4-carboxylic acid amide radical level in urine at 8 mg/kg, ip after 4 hrs by EPR spectroscopy; type: ADME, organism-based; parameters: dose 8 mg/kg, route intraperitoneal; settings: in vivo
How it was run: (§2)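 Male Wistar rats (290–350 g, n = 3/group) were housed singly in metabolic cages and given a single ip dose of the HCl salt dissolved in 1.0 mL 0.9% NaCl. Urine was collected before dosing and from injection to 4 h. Untreated urine was measured by X-band EPR in 50 µL glass capillaries to give the radical concentration.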

Rattus norvegicus [4] = test: Metabolic stability in Wistar rat assessed as 2-(1-oxyl-2,2,6,6-tetramethyl-1,2,3,6-tetrahydropyridin-4-yl)-1H-benzimidazol-4-carboxylic acid amide radical level in urine at 8 mg/kg, ip after 4 hrs by EPR spectroscopy in presence of PbO2; type: ADME, organism-based; parameters: dose 8 mg/kg, route intraperitoneal; settings: in vivo
How it was run: (§3)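 Male Wistar rats (290–350 g, n = 3/group) were housed singly in metabolic cages and given a single ip dose of the HCl salt in 1.0 mL 0.9% NaCl. For urine collected from 0 to 4 h, 50 mg PbO2 was added per 1 mL, vortexed 1 min and left 10 min. This oxidizes hydroxylamine to nitroxide. A 50 µL portion of supernatant was then measured by X-band EPR.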

[5] = Toxicity in ip dosed C57BL/6 mouse assessed as mortality measured every 24 hrs for 14 days; type: organism-based; settings: in vivo
How it was run: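 C57BL/6 mice, groups of eight, given a single intraperitoneal injection of […]. Animals were watched for respiratory, digestive and neurological changes. Deaths were counted every 24 h for 14 days. Animals were kept under standard conditions with tap water and chow ad libitum.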

[6] = target: Poly [ADP-ribose] polymerase 1 (Rattus norvegicus) (UniProt P27008); test: as §1
Chain of Poly [ADP-ribose] polymerase 1 (Rattus norvegicus) (P27008 whole entry): as above

Rattus norvegicus [7] = test: Metabolic stability in Wistar rat assessed as nitroxide metabolite level in urine at 8 mg/kg, ip after 4 hrs by EPR spectroscopy in presence of PbO2; type: ADME, organism-based; parameters: dose 8 mg/kg, route intraperitoneal; settings: in vivo; how it was run: as §3
Rattus norvegicus [8] = test: Metabolic stability in Wistar rat assessed as nitroxide metabolite level in urine at 8 mg/kg, ip after 4 hrs by EPR spectroscopy; type: ADME, organism-based; parameters: dose 8 mg/kg, route intraperitoneal; settings: in vivo; how it was run: as §2

Row | Structure (SMILES) | IC50 [1] | IC50 [2] | IC50 (WRL68) | other results
1 | CC1(C)C(c2cccc(C(F)(F)F)c2)=C(c2nc3c(C(N)=O)cccc3[nH]2)C(C)(C)N1O | 11.2 µM | 0.149 µM | 60.9 µM | 
2 | CC1(C)C=C(CSc2nc3c(C(N)=O)cccc3[nH]2)CC(C)(C)N1 | 350 µM | 4 µM | 5.57 µM | 
3 | CC1(C)NC(C)(C)C(c2cccc3c2oc2ccccc23)=C1c1nc2c(C(N)=O)cccc2[nH]1 | 5.3 µM | 1.8 µM | 0.324 µM | 
4 | CC1(C)NC(C)(C)C(c2nc3c(C(N)=O)cccc3[nH]2)=C1c1ccccc1 | 0.38 µM |  | 3.98 µM | 
5 | CC1(C)C=C(CSc2nc3c(C(N)=O)cccc3[nH]2)CC(C)(C)N1O | 180 µM | 5 µM | 12.7 µM | 
6 | CC1(C)C(c2nc3c(C(N)=O)cccc3[nH]2)=C(c2cccc3c2oc2ccccc23)C(C)(C)N1O | 5.3 µM | 1.8 µM | 26.8 µM | 
7 | CC1(C)C=C(Cn2cnc3c(C(N)=O)cccc32)C(C)(C)N1O | 1.8 µM | 10 µM | 1.99 µM | 
8 | CC1(C)C(c2ccccc2)=C(c2nc3c(C(N)=O)cccc3[nH]2)C(C)(C)N1O | 1.25 µM | 1.5 µM | 0.24 µM | 
9 | CC1(C)C=C(CSc2nc3c(C(N)=O)cccc3[nH]2)C(C)(C)N1O | 200 µM | 6 µM | 20.9 µM | 
10 | CC1(C)NC(C)(C)c2cc(-c3nc4c(C(N)=O)cccc4[nH]3)ccc21 | 140 µM | 0.45 µM | 0.19 µM | 
11 | CC1(C)C(Br)=C(c2nc3c(C(N)=O)cccc3[nH]2)C(C)(C)N1O | 2.8 µM | 0.201 µM | 8.21 µM | 
12 | COC(=O)[C@@H]1[C@@H](c2nc3c(C(N)=O)cccc3[nH]2)C(C)(C)N(O)C1(C)C | 0.9 µM |  | 11.1 µM | 
13 | CC1(C)C=C(c2nc3c(C(N)=O)cccc3[nH]2)CC(C)(C)N1O | 9.6 µM | 0.026 µM | 15.6 µM | Activity (Rattus norvegicus [3]): 0.7 nM; Activity (Rattus norvegicus [4]): 1.7 nM
14 | CC1(C)NC(C)(C)C(c2nc3c(C(N)=O)cccc3[nH]2)=C1c1cccc(C(F)(F)F)c1 | 13.4 µM |  | 32 µM | 
15 | CC1(C)NC(C)(C)c2cc(-c3nc4c(C(N)=O)cccc4[nH]3)ncc21 | 150 µM | 0.47 µM | 0.08 µM | 
16 | CC(C)NC(=O)c1cccc2[nH]c(C3=CC(C)(C)NC3(C)C)nc12 | 2.3 µM | 10 µM | 56.7 µM | 
17 | CC1(C)C=C(c2nc3c(C(N)=O)cccc3[nH]2)C(C)(C)N1 | 2.1 µM |  | 0.62 µM | LD50 at 336 h [5]: 620 mg/kg
18 | CC1(C)C=C(c2ccc(-c3nc4c(C(N)=O)cccc4[nH]3)cc2)C(C)(C)N1 | 4.5 µM |  | 0.341 µM | 
19 | CN1C(C)(C)C=C(c2nc3c(C(N)=O)cccc3[nH]2)C1(C)C | 73 µM |  | 0.095 µM | 

Row | Structure (SMILES) | IC50 [1] | IC50 [2] | IC50 (WRL68) | other results
20 | COc1cc(-c2nc3c(C(N)=O)cccc3[nH]2)ccc1OCC1=CC(C)(C)NC1(C)C | 3.8 µM |  | 0.101 µM | 
21 | CC1(C)C=C(c2nc3c(C(N)=O)cccc3[nH]2)CC(C)(C)N1 | 1.6 µM |  | 0.098 µM | LD50 at 336 h [5]: 740 mg/kg
22 | CC1(C)C=C(c2nc3ccccc3[nH]2)CC(C)(C)N1 | 5.5 µM |  |  | Activity [6]: inactive
23 | CC1(C)C=C(c2nc3c(C(N)=O)cccc3[nH]2)CC(C)(C)N1O.Cl |  |  |  | Activity (Rattus norvegicus [7]): 116 nM; Activity (Rattus norvegicus [8]): 87 nM
24 | COc1cc(-c2nc3c(C(N)=O)cccc3[nH]2)ccc1OCC1=CC(C)(C)N(O)C1(C)C | 14.1 µM | 0.472 µM | 10.1 µM | 
25 | CC(=O)N1C(C)(C)C=C(c2nc3c(C(N)=O)cccc3[nH]2)C1(C)C | 81 µM |  | 3.15 µM | 
26 | CC1(C)c2cc(-c3nc4c(C(N)=O)cccc4[nH]3)sc2C(C)(C)N1O | 27 µM | 3.4 µM | 40 µM | 
27 | CON1C(C)(C)C=C(c2nc3c(C(N)=O)cccc3[nH]2)C1(C)C | 113 µM |  | 0.0094 µM | 
28 | CC(C)NC(=O)c1cccc2[nH]c(C3=CC(C)(C)N(O)C3(C)C)nc12 | 2.1 µM | 10 µM | 3.35 µM | 
29 | CC1(C)C=C(COc2ccc(-c3nc4c(C(N)=O)cccc4[nH]3)cc2)C(C)(C)N1O | 13.2 µM | 0.564 µM | 1.61 µM | 
30 | CC1(C)NC(C)(C)C(c2nc3c(C(N)=O)cccc3[nH]2)=C1Br | 3.4 µM |  | 3.51 µM | 
31 | CC1(C)C=C(c2nc3cc(C(N)=O)ccc3[nH]2)CC(C)(C)N1O | 170 µM |  | 28.3 µM | Activity [6]: inactive
32 | CC1(C)C=C(CSc2nc3c(C(N)=O)cccc3[nH]2)C(C)(C)N1 | 200 µM | 3 µM | 3.14 µM | 
33 | CC1(C)NC(C)(C)c2sc(-c3nc4c(C(N)=O)cccc4[nH]3)cc21 | 10.5 µM |  | 6.92 µM | 
34 | CC1(C)C=C(c2nc3cc(C(N)=O)ccc3[nH]2)CC(C)(C)N1 | 45 µM |  |  | Activity [6]: inactive
35 | COC(=O)[C@@H]1[C@@H](c2nc3c(C(N)=O)cccc3[nH]2)C(C)(C)NC1(C)C | 3.1 µM | 0.216 µM | 0.33 µM | 
36 | CC1(C)C=C(COc2ccc(-c3nc4c(C(N)=O)cccc4[nH]3)cc2)C(C)(C)N1 | 4.3 µM |  | 1.61 µM | 
37 | CC1(C)C=C(c2ccc(-c3nc4c(C(N)=O)cccc4[nH]3)cc2)C(C)(C)N1O | 7.2 µM | 0.078 µM | 0.033 µM | 
